The record followed here is PubChem BioAssay AID623951 (Broad Institute, 2012).

Structures are written as SMILES.

The test has as its target PvdQ acyl-homoserine lactone acylase (Pseudomonas aeruginosa LESB58). Nature of the test: PvdQ acylase enzyme activity blockers – biochemical, fluorescence, plate reader, dry powder samples, dose response (AID 623951). As to conditions: purified PvdQ, 4-MU laurate hydrolysis. In short, it runs like this: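 System: purified Pseudomonas aeruginosa PvdQ acylase enzyme; Amount: PvdQ enzyme at 0.02 µM final; Medium: Tris pH 8.0 buffer with NaCl, TCEP and Triton X-100; Probe or stimulus: 0.8 mM 4-MU laurate; Incubation: 30 min enzyme–compound pre-incubation, 60 min reaction, room temperature; Technique: fluorescence, ex 303–367 nm, em 440–460 nm.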
A word on the AC50: it is the midpoint of the concentration-response curve, whichever way the signal moves. Turning to `N#CC(c1cccc(Cl)n1)c1ccc(Cl)cc1Cl` (stereo unspecified), the AC50 was 203 nM.

Turning to `N#CC(c1ccc(Cl)cc1)c1ccc(C(F)(F)F)c(Cl)n1` (stereo unspecified), the AC50 was 414 nM.

Take `CCCC(C#N)c1ccc(Cl)cc1` (stereo unspecified): the AC50 is 99.4 nM.

For the compound `CCCCC(C#N)c1ccccc1OC(F)(F)F` (stereo unspecified), the AC50 is 1300 nM. Consider `CCCCC(C#N)c1ccc(F)cc1` (stereo unspecified), for which the AC50 was 20.2 nM.

In the case of `N#CC(c1ccc(C(F)(F)F)c(Cl)n1)c1ccc(Cl)cc1F` (stereo unspecified), the AC50 is 802 nM. To `CC(C#N)(c1ccc(Cl)cc1)c1ccc(C(F)(F)F)cn1` (stereo unspecified) belongs 5630 nM; to `N#CC(c1ccc(C(F)(F)F)c(Cl)n1)c1ccccc1OC(F)(F)F` (stereo unspecified), 433 nM. Regarding `CCCCC(C#N)c1ccc(Cl)cc1F` (stereo unspecified), the AC50 was 457 nM. As for `Cc1ccc(C(C#N)c2ccc(Cl)cc2)nc1C#N` (stereo unspecified), the AC50 was 221 nM.

Take `N#CC(c1ccc(Cl)cc1Cl)c1ncccc1Cl` (stereo unspecified): the AC50 is 279 nM.

On to `N#CC(c1cccc(Cl)n1)c1ccc(Cl)cc1F` (stereo unspecified), for which the AC50 was 77 nM. To `N#CC(c1ccc(Cl)cc1)c1ncccc1Cl` (stereo unspecified) belongs 5.76 nM; to `N#CC(c1cccc(Cl)n1)c1ccccc1OC(F)(F)F` (stereo unspecified), 936 nM; to `N#CC(CC1CC1)c1ccc(Cl)cc1` (stereo unspecified), 258 nM. The value for `N#CC(c1cccc(C(F)(F)F)n1)c1ccccc1OC(F)(F)F` (stereo unspecified) was 1530 nM; that for `N#CC(c1ccc(Cl)cc1)c1ccc(C(F)(F)F)cn1` (stereo unspecified) was 546 nM. `N#Cc1cccc(C(C#N)c2ccc(Cl)cc2)n1` (stereo unspecified): the AC50 was 138 nM.

For `N#CC(c1cccc(C(F)(F)F)n1)c1ccc(Cl)cc1F` (stereo unspecified), the AC50 is less than 3 nM. The value for `Cc1ccc(C(C#N)c2ccc(Cl)cc2)nc1` (stereo unspecified) was 271 nM; that for `N#CC(c1ccc(Cl)cc1)c1cccc(C(F)(F)F)n1` (stereo unspecified) was 11.1 nM. The value for `N#CC(c1ccc(C(F)(F)F)c(Cl)n1)c1ccc(Cl)cc1Cl` (stereo unspecified) was 831 nM; that for `COc1cccc(C(C#N)c2ccc(F)cc2)n1` (stereo unspecified) was 240 nM; that for `N#Cc1cccc(C(C#N)c2ccc(Cl)cc2Cl)n1` (stereo unspecified) was 380 nM. To `N#CC(c1ccc(C(F)(F)F)cc1)c1ccc(C(F)(F)F)c(Cl)n1` (stereo unspecified) belongs 1390 nM. For the compound `CCCCC(C#N)c1ccc(C(F)(F)F)cc1` (stereo unspecified), the AC50 is 182 nM. The value for `N#CC(c1ccc(F)cc1)c1cccc(C(F)(F)F)n1` (stereo unspecified) was 11.7 nM; that for `N#Cc1ccc(C(C#N)c2ccc(Cl)cc2Cl)nc1` (stereo unspecified) was 2700 nM. To `N#CC(c1ccc(C(F)(F)F)cc1)c1cccc(C(F)(F)F)n1` (stereo unspecified) belongs 43.4 nM; to `N#CC(c1ccc(F)cc1)c1ccc(C(F)(F)F)c(Cl)n1` (stereo unspecified), 398 nM; to `N#Cc1ccc(C(C#N)c2ccc(Cl)cc2)nc1` (stereo unspecified), 2660 nM.

As to `N#CC(c1ccc(C(F)(F)F)cc1)c1cccc(Cl)n1` (stereo unspecified), the AC50 was 287 nM. Take `CC(C)CC(C#N)c1ccc(Cl)cc1` (stereo unspecified): the AC50 was 121 nM. To `CCCCC(C#N)c1ccc(Cl)cc1Cl` (stereo unspecified) belongs 75.6 nM; to `Cc1ccc(C(C#N)c2ccc(F)cc2)nc1C#N` (stereo unspecified), 142 nM; to `Cc1ccc(C(C#N)c2ccccc2OC(F)(F)F)nc1C#N` (stereo unspecified), 467 nM.

For the compound `N#CC(c1ccc(Cl)cc1)c1ccc(Cl)cn1` (stereo unspecified), the AC50 was 62.8 nM. The value for `Cc1cccc(C(C#N)c2ccc(Cl)cc2)n1` (stereo unspecified) was 138 nM.

Take `CCCCC(C#N)c1ccc(Cl)cc1` (stereo unspecified): the AC50 was 118 nM. To `N#Cc1cccc(C(C#N)c2ccc(Cl)cc2F)n1` (stereo unspecified) belongs 140 nM; to `N#Cc1cccc(C(C#N)c2ccccc2OC(F)(F)F)n1` (stereo unspecified), 1340 nM.
